Source: PubChem (Johns Hopkins Ion Channel Center)
The list is not random: actives were taken first. Their share in the collection is about 2.3%.
TRPC4 PAM: allosterically enhances the mouse TRPC4 cation channel | 0.42% of 310,000 active | Q9QUQ5 | AID 2227 | B-score at 10 µM | HEK293 TRPC4beta/mu-opioid, DAMGO EC20, Fluo-4 Ca2+ flux; active compounds read high;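 active = B-score of calcium response area above 5 SD of library B-scores, with initial fluorescence ratio within 5 SD of library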;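 note: B-score of integrated fluorescence ratio over time as area under calcium response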
TRPC6 inh: inhibitors of mouse TRPC6 channel; HEK293-TRPC6, membrane potential dye, ACh-evoked depolarization; active compounds read low; 1.1% of 310,000 active; B-score at 10 µM; Q61143;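 active = B-score under library mean minus 3 SD, initial fluorescence not abnormally high, positive integrated signal ratio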;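 note: B-score derived from integrated fluorescence ratio over the kinetic read; more negative B-score means stronger inhibition of depolarization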
Target sequence (Q61143 whole entry, looked up): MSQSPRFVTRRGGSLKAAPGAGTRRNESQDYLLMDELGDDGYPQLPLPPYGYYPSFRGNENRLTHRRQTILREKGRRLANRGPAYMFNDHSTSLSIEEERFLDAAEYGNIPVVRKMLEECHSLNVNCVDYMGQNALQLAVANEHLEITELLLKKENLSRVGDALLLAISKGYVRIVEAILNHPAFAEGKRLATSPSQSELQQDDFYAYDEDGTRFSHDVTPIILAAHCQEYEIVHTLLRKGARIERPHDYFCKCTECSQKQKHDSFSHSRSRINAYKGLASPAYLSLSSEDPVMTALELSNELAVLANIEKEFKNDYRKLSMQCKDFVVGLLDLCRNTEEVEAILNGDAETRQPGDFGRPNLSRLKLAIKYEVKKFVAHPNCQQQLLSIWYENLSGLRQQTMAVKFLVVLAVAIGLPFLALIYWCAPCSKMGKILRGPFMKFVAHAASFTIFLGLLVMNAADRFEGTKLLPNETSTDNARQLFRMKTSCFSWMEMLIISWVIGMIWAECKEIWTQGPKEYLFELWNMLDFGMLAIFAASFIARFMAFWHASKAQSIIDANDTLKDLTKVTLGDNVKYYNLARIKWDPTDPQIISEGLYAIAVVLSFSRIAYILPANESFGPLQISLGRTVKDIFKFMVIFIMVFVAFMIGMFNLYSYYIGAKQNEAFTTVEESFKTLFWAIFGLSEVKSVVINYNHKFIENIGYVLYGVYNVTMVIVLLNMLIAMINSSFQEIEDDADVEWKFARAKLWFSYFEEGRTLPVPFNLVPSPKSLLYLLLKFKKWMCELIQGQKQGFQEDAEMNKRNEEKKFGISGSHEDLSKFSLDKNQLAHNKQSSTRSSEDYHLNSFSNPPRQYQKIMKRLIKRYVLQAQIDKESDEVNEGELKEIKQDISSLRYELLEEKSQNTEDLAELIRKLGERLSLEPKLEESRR
TRPC4 block: blocks the mouse TRPC4 cation channel; 0.39% of 300,000 active; B-score at 10 µM; Q9QUQ5; HEK293 TRPC4beta/mu-opioid, DAMGO-evoked Fluo4 calcium flux; active compounds read low;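 active = B-score over 3 SD under the library average, no early fluorescence shift, positive overall ratio signal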
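material = TRPC4beta/mu-opioid receptor HEK293 cell line | probe or stimulus = sequential submaximal and maximal DAMGO stimulation | compound dosing = one concentration per compound | measured by = Fluo4 Ca2+ flux fluorescence | evaluation = integrated fluorescence ratio relative to baseline, converted to per-well B score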
TRPC6 act: mouse TRPC6 channel activation. B-score at 10 µM. Q61143. 0.13% of 310,000 active. HEK293-TRPC6 membrane potential dye fluorescence; active compounds read high;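 active = B-score of the integrated fluorescence ratio above library mean plus 3 SD, and starting fluorescence ratio within library mean plus 5 SD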;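 note: higher score means more depolarization so channel activation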
TRPC4 act: TRPC4 (mouse) channel activation; Q9QUQ5; HEK293 TRPC4beta/mu-opioid, Fluo4 calcium fluorescence; active compounds read high; B-score at 10 µM; 0.49% of 310,000 active; AID 2237;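 active = B-score above 5 SD of library B-scores, and initial fluorescence ratio not above library mean plus 5 SD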;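 note: positive B-score marks a calcium rise read as TRPC4 activation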
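Assay system: HEK293 cells stably co-expressing mouse TRPC4beta and mu-opioid receptor / Timing: Fluo4 dye loading 45 min at room temperature, 110 s recording / Signal: Fluo4 calcium-sensitive dye fluorescence, kinetic, 1 Hz baseline / Read-out: integrated baseline-normalised fluorescence ratio, converted to per-well B score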
TRPC4 sel inh 2: mouse TRPC4 off-target activity of TRPC6 inhibitors, second screen. 42% of 920 active. HEK293 TRPC4/MOR, membrane potential dye fluorescence; channel activated by saturating DAMGO dose. shares compounds with TRPC6 inh. inhibition, % at 10 µM;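 active = compounds whose fluorescence signal differed from control wells by over 3 SD, either direction, in both duplicate plates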
TRPC4 spec: selectivity of TRPC6 inhibitors: effect on mouse TRPC4. HEK293 TRPC4/mu-opioid, membrane potential fluorescence. shares compounds with TRPC6 inh. activity change, negative = inhibition, % at 10 µM. 61% of 920 active;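 active = rise or fall in signal beyond 3 SD of buffer-only wells in both replicate plates, either sign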;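 note: integrated kinetic ratio of fluorescence range over baseline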
HEK293 MPD ctr 2-1: parental HEK293 nonspecific activity of TRPC6 inhibitors, second screen; shares compounds with TRPC6 inh; parental HEK293 membrane potential dye fluorescence; maximal acetylcholine challenge after compound addition; signal change vs control, % at 10 µM; 31% of 920 active; AID 2779;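 active = membrane potential signal moving either way by over 3 SD of the maximum-effect control, in both duplicate plates, meaning non-specific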
HEK293 MPD ctr-1: checks TRPC6 inhibitor effects in parental HEK293 cells | shares compounds with TRPC6 inh | parental HEK293 membrane potential dye fluorescence | membrane potential signal change, % at 10 µM | 60% of 920 active | AID 2780;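 active = membrane potential signal shifting up or down by more than 3 SD of buffer-only wells, on both duplicate plates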
HEK293 MPD ctr-2: checks TRPC6 modulator effects in parental HEK293 cells | shares compounds with TRPC6 inh | membrane potential dye fluorescence | membrane potential signal change, % at 10 µM | 51% of 2,400 active;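 active = membrane potential signal moves up or down beyond 5 SD from buffer-only wells, on both duplicate plates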
HEK293 MPD ctr 2-2: second counter-screen for TRPC6 modulators: effect in parental HEK293 cells. shares compounds with TRPC6 inh. membrane potential dye fluorescence; after compound, maximal acetylcholine stimulation. inhibition, % at 10 µM. 14% of 2,400 active;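 active = membrane potential signal drops by more than 5 SD from the mean control signal, in both duplicate plates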;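 note: plate controls were acetylcholine ECmax control wells for no effect and buffer only wells for full effect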
TRPC4 ctr mod: selectivity of TRPC6 modulators against mouse TRPC4; shares compounds with TRPC6 inh; HEK293 TRPC4/mu-opioid, membrane potential fluorescence; percent change from control (negative = decrease, positive = increase), % at 10 µM; 69% of 2,400 active;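 active = membrane potential signal moved up or down beyond 5 SD of buffer control wells, in both duplicate plates, actives on both sides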;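 note: plate controls were assay buffer wells for no effect and DAMGO maximal-effect wells for full effect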
TRPC4 ctr inh 2: second check of whether TRPC6 modulators also affect mouse TRPC4. shares compounds with TRPC6 inh. HEK293 TRPC4/mu-opioid, membrane potential dye fluorescence; stimulated with maximal-effect DAMGO. inhibition, % at 10 µM. 55% of 2,400 active. AID 488928;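 active = drop in membrane potential signal beyond 5 SD of the control wells in both duplicate plates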;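 note: TRPC4 counter screen for TRPC6 hits run under conditions tuned for TRPC6 not TRPC4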
TRPC6 inh conf: mouse TRPC6 inhibitor confirmation; shares compounds with TRPC6 inh; HEK293-TRPC6, membrane potential dye, ACh-evoked depolarization; AID 488960; 43% of 3,300 active; inhibition, % at 10 µM;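 active = fluorescence ratio falls more than 5 SD below the full-stimulation control mean, in both duplicate runs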;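 note: integrated fluorescence ratio of peak minus minimum over baseline after agonist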
TRPC6 act conf: mouse TRPC6 activator confirmation; HEK293-TRPC6 membrane potential dye fluorescence, FDSS; 11% of 2,800 active; shares compounds with TRPC6 inh; activation, % at 10 µM;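 active = ratio signal rise beyond 5 SD above unstimulated control wells' mean, seen in both duplicate runs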;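 note: plate controls were buffer EC0 wells for no effect and acetylcholine ECmax response for full effect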
Numbers without * were called inactive; i = inactive; nt = no result given.

SMILES	TRPC4 PAM	TRPC6 inh	TRPC4 block	TRPC6 act	TRPC4 act	HEK293 MPD ctr-2	HEK293 MPD ctr 2-2	TRPC4 ctr mod	TRPC4 ctr inh 2	TRPC6 inh conf	TRPC6 act conf	others
Cc1c(C)n(Cc2ccccc2)c2ncnc(NCCCN(C)C)c12	i	-5.96*	i	i	i	-101.5%*	i	-20.5%*	53.5%*	42.5%*	i
O=C(N/N=C\c1ccc(Cl)cc1)C1=NOC2COC3(CCN(c4ccc([N+](=O)[O-])cc4)CC3)OCC12 (stereo not given)	i	i	i	i	i	nt	nt	nt	nt	nt	nt
O=C(COc1ccc(Cl)cc1Cl)N1CCN(c2ccccn2)CC1	i	i	i	i	i	nt	nt	nt	nt	nt	nt
CC(C)(C)N1CC(C(=O)Nc2ccc(C#N)cc2)CC1=O (stereo not given)	i	i	i	i	i	nt	nt	nt	nt	nt	nt
CCN(CC)CC(=O)Nc1cc(N(C)C)nc2ccccc12	i	-7.51*	i	i	i	nt	nt	nt	nt	68.2%*	i	TRPC4 sel inh 2=70.0%*;TRPC4 spec=-25.2%*;HEK293 MPD ctr 2-1=3.0%*;HEK293 MPD ctr-1=-474.0%*
Clc1ccc(-c2nc(NCCCN3CCOCC3)c3ccccc3n2)cc1	i	-6.65*	i	i	i	nt	nt	nt	nt	61.1%*	i	TRPC4 sel inh 2=71.5%*;TRPC4 spec=-23.8%*;HEK293 MPD ctr 2-1=i;HEK293 MPD ctr-1=-328.0%*
Cc1ccc(OCCCCCCN2CCNCC2)c(Br)c1	i	-9.03*	i	i	i	nt	nt	nt	nt	69.9%*	i	TRPC4 sel inh 2=51.5%*;TRPC4 spec=1.3%*;HEK293 MPD ctr 2-1=i;HEK293 MPD ctr-1=6.4%*
CN(C)c1cc(NC(=O)CN2CCCC2)c2ccccc2n1	i	-7.16*	i	i	i	nt	nt	nt	nt	i	i	TRPC4 sel inh 2=65.5%*;TRPC4 spec=-19.5%*;HEK293 MPD ctr 2-1=i;HEK293 MPD ctr-1=-323.5%*
CC(=O)Nc1cccc(C(=O)N/N=C/c2ccc(F)cc2)c1	i	i	i	i	i	nt	nt	nt	nt	nt	nt
O=C(/C=C/c1cccc(Cl)c1)NCCCN1CCOCC1	i	i	i	i	i	nt	nt	nt	nt	nt	nt
Nc1nonc1C(=O)N/N=C/c1ccc(-c2cccc(C(=O)O)c2)o1	i	i	i	i	i	nt	nt	nt	nt	nt	nt
COc1ccc(NC(=O)CSc2nnc(C3CCCCC3)n2N)c(OC)c1	i	-6.72*	i	i	i	i	i	i	i	i	i
COc1cc(C(CCN2CCCC(C)C2)c2c(OC)cc(OC)c3c(-c4ccccc4)cc(=O)oc23)cc(OC)c1OC (stereo not given)	i	-7.81*	i	i	i	nt	nt	nt	nt	i	i	TRPC4 sel inh 2=44.0%*;TRPC4 spec=-11.1%*;HEK293 MPD ctr 2-1=i;HEK293 MPD ctr-1=i
CC(NC(=O)C(C)N1CCN(Cc2ccccc2)CC1)c1ccccc1 (stereo not given)	i	i	i	i	i	nt	nt	nt	nt	nt	nt
CCN(CC)CC(=O)Nc1ccc(/C(C)=N/NC2=NCCN2)cc1	i	-8.01*	i	i	i	nt	nt	nt	nt	i	i	TRPC4 sel inh 2=i;TRPC4 spec=-12.2%*;HEK293 MPD ctr 2-1=i;HEK293 MPD ctr-1=i
COc1ccccc1CNCc1ccc(OC)c2ccccc12	i	-6.15*	-7*	i	i	265.0%*	i	64.0%*	70.0%*	52.0%*	nt
COCCN1Cc2cccc(C(=O)NC(C)c3cccs3)c2C1=O (stereo not given)	i	i	i	i	i	nt	nt	nt	nt	nt	nt
CC1=NN(c2ccc(C)cc2C)C(=O)C1C(c1cccc(O)c1)C1C(=O)N(c2ccc(C)cc2C)N=C1C (stereo not given)	i	i	i	i	i	nt	nt	nt	nt	nt	nt
O=C(c1cccn2c(=O)c3ccccc3nc12)N1CCN(Cc2ccc3c(c2)OCO3)CC1	i	i	i	i	i	nt	nt	nt	nt	nt	nt
Cc1c(OCC(=O)NCCN2CCOCC2)ccc2c3c(c(=O)oc12)CCC3	i	-5.15*	i	i	i	i	i	-14.0%*	i	i	i
Cc1c2ccccc2nc2c(F)c(N(C)C)c(F)c(F)c12	i	i	i	i	i	nt	nt	nt	nt	nt	nt
Oc1ccc(/C=N/Nc2cc(N3CCOCC3)nc(N3CCOCC3)n2)cc1O	i	i	i	i	i	nt	nt	nt	nt	nt	nt
CCOc1cc2nc(-c3ccc(OC)c(OC)c3)nc(N3CC(C)OC(C)C3)c2cc1OC (stereo not given)	i	-8.33*	i	i	i	nt	nt	nt	nt	i	i	TRPC4 sel inh 2=i;TRPC4 spec=-20.3%*;HEK293 MPD ctr 2-1=i;HEK293 MPD ctr-1=i
CN(C)C(C)(C)C#CC(O)(c1ccccc1)c1ccccc1	i	-8.36*	i	i	i	nt	nt	nt	nt	67.3%*	i	TRPC4 sel inh 2=i;TRPC4 spec=-0.1%*;HEK293 MPD ctr 2-1=11.0%*;HEK293 MPD ctr-1=4.5%*
Cc1ccc(S(=O)(=O)N2CCN(C(=O)C(C)Cn3cncn3)CC2)cc1 (stereo not given)	i	i	i	i	i	nt	nt	nt	nt	nt	nt
Cc1cc[n+](CC[n+]2ccc(C)cc2)cc1	i	i	i	i	i	nt	nt	nt	nt	nt	nt
O=C(COc1ccc2ccccc2c1CN1CCOCC1)N1CCc2ccccc21	i	-7.21*	i	i	i	nt	nt	nt	nt	88.0%*	i	TRPC4 sel inh 2=25.5%*;TRPC4 spec=i;HEK293 MPD ctr 2-1=i;HEK293 MPD ctr-1=1.3%*
Cn1cc(CN(CCCN2CCOCC2)C(=S)Nc2cccc(Cl)c2)c2ccccc21	i	-6.78*	i	i	i	nt	nt	nt	nt	i	i	TRPC4 sel inh 2=i;TRPC4 spec=i;HEK293 MPD ctr 2-1=258.5%*;HEK293 MPD ctr-1=i
